M1 ag: activates human CHRM1 receptor; P11229; CHO-K1 hM1, Fluo-8 calcium fluorescence, agonist mode; 0% DMSO, 100% acetylcholine EC100; activation, % at 3 µM; 0.33% of 360,000 active;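 active = activation above the run's mean compound activation plus 3 SD, cut at about 16% in these data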;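 also: peak over basal fluorescence ratio within a 140 s kinetic read after compound addition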
M5 antag: antagonists of human muscarinic M5 receptor (CHRM5) | P08912 | CHO-hM5 cells, Fluo-8 calcium fluorescence, ACh EC80 | inhibition, % at 3 µM | 0.59% of 360,000 active | AID 624040;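 active = inhibition above a per-plate cutoff, the mean of that plate's test compounds plus 3 SD, cut at about 27% in these data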;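 also: 0% = acetylcholine EC80 with DMSO and 100% = DMSO without agonist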
Target sequence (P08912 whole entry, looked up): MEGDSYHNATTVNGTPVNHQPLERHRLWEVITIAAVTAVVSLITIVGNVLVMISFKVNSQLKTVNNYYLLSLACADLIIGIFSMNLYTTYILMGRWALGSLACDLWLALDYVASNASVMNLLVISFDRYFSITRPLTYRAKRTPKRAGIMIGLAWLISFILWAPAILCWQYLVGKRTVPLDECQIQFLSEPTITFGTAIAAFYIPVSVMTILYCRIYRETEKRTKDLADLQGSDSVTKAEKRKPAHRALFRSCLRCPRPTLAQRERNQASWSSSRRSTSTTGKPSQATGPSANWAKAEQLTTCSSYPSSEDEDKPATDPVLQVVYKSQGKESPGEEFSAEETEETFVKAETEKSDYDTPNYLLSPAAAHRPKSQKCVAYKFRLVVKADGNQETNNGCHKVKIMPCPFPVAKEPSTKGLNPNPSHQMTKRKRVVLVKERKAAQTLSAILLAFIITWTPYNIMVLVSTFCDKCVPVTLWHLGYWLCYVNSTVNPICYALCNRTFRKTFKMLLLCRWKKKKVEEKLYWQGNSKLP
CHRM5 PAM: potentiates acetylcholine response at human M5 receptor; P08912; CHO-K1 hM5, Fluo-8 calcium, ACh EC20 PAM; 0% = ACh EC20, 100% = ACh EC100; activation, % at 3 µM; 0.3% of 360,000 active; AID 624038;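 active = activation above the run cutoff, the mean activation of all test compounds plus 3 SD, cut at about 18% in these data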
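System – CHO-K1 hM5 cells · Compound – 3 µM, single dose · Incubation – compound preincubation 140 s before EC20 acetylcholine addition · Technique – Fluo-8 calcium fluorescence · Measure – Max/basal fluorescence ratio as % of EC20–EC100 ACh window · Benchmarks – low control EC20 acetylcholine (0%), high control EC100 acetylcholine (100%) · Replication – singlicate, one well per test compound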
M1 antag: human CHRM1 antagonism. P11229. CHO-K1 hM1, Fluo-8 calcium fluorescence, ACh EC80 antagonist. inhibition, % at 3 µM. 1.3% of 360,000 active;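 active = percent inhibition above its own plate's cutoff, namely the mean of that plate's compound wells plus 3 SD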;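 also: peak over basal fluorescence ratio during 140 s after agonist addition; 0% = ACh EC80 plus DMSO and 100% = DMSO alone without agonist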
M1 PAM: human CHRM1 positive allosteric modulation | P11229 | 0.088% of 360,000 active | CHO-K1 hM1, Fluo-8 calcium fluorescence, ACh EC20; 0% = ACh EC20, 100% = maximal ACh | activation, % at 3 µM; in the data active = activation above about 19%, passing the limit was not always enough
CHRM5 agonist: agonists of human muscarinic M5 receptor (CHRM5); CHO-K1 hM5 cells, Fluo-8 calcium fluorescence; 0% DMSO wells, 100% maximal acetylcholine response; P08912; 0.19% of 360,000 active; activation, % at 3 µM; AID 624037;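 active = activation above the run's mean over test compounds plus 3 SD, cut at about 23% in these data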;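 also: signal is peak over basal fluorescence ratio across the kinetic read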
The depositor's hits bear a star; ! = not active in a repeat. In the library only some 2% were active in any assay of this set; here they are far more common.

COc1ccc(C(=O)Nc2ccccc2C(=O)NC2CC2)c(OC)c1OC was read as M1 ag -1.4, M5 antag 1.1, CHRM5 PAM -5.3, M1 antag -10.6, M1 PAM 2.3 and CHRM5 agonist 1.7.
For CCN(Cc1ccccc1)C(=O)c1nn(-c2ccc(OC)cc2)c(=O)c2c1c1ccccc1n2C the results were M1 ag -7.3, M5 antag 12.8, CHRM5 PAM -18.4, M1 antag 22.5*, M1 PAM -18.6 and CHRM5 agonist 6.2.
Cc1ccc(S(=O)(=O)N(C)c2ccc3c(c2)C(=O)c2ccccc2-3)cc1 was read as M1 ag -3.7, M5 antag -9.8, CHRM5 PAM 3.7, M1 antag 4.2, M1 PAM -6.9 and CHRM5 agonist 0.6.
Screening CCN(CC)CCNC(=O)C1c2ccccc2Oc2ccccc21 returned M1 ag -10.0, M5 antag 58.7*, CHRM5 PAM -18.0, M1 antag 92.6*, M1 PAM -29.7 and CHRM5 agonist -8.4.
CC1CCC(C(C)C)C(OC(=O)COC(=O)c2ccc(N)cc2)C1 (stereo not given) was read as M1 ag -7.8, M5 antag 3.9, CHRM5 PAM 2.3, M1 antag -5.2, M1 PAM 6.9 and CHRM5 agonist 0.3.
COc1cc(C2CC(=O)NC3=C2C(=O)CC(C)(C)C3)cc(OC)c1O (stereo not given) was read as M1 ag 2.2, M5 antag 27.2*, CHRM5 PAM 8.3, M1 antag 0.3, M1 PAM -1.8 and CHRM5 agonist -0.6.
For CCCCCC(=O)N1C[C@H](n2cc(COC(=O)c3ccccc3)nn2)[C@@H](O)C[C@@H]1c1ccc(Cl)cc1 the results were M1 ag -1.4, M5 antag -1.0, CHRM5 PAM 1.4, M1 antag -18.6, M1 PAM 12.9 and CHRM5 agonist 1.3.
For Nc1cc(S(=O)(=O)Nc2ccccc2Cl)ccc1N1CCOCC1 the results were M1 ag 3.1, M5 antag 11.9, CHRM5 PAM -6.9, M1 antag -0.3, M1 PAM -3.2 and CHRM5 agonist 6.6.
Screening CCCCCCCCN1C(=O)[C@H](CC(=O)NCCC(C)C)C[C@@]2(C(=O)OCC)CCCC=C12 returned M5 antag 6.4, CHRM5 PAM -7.5 and CHRM5 agonist -2.1.
For C=CCOc1ccc(C(=O)/C=C2/C(=O)Nc3ccccc32)cc1 the results were M1 ag 4.0, M5 antag 4.0, CHRM5 PAM 12.7, M1 antag 1.8, M1 PAM 15.3 and CHRM5 agonist 5.6.
`O=C(Nc1ccnn1C1CCN(Cc2cc(Cl)ccc2O)CC1)c1cccnc1` gave M1 ag -5.4, M5 antag 3.4, CHRM5 PAM -1.7, M1 antag 39.9*, M1 PAM -15.9 and CHRM5 agonist -4.9.
O=C(CNC(=O)c1ccccn1)N=Nc1c(O)[nH]c2ccccc12 was read as M1 ag -7.9, M5 antag 12.4, CHRM5 PAM -7.0, M1 antag 12.5, M1 PAM -5.0 and CHRM5 agonist -2.1.
For Cc1sc2nc(CSC(C)C(=O)NC3(C#N)CCCCC3)[nH]c(=O)c2c1C (stereo not given) the results were M1 ag -5.2, M5 antag 3.2, CHRM5 PAM -3.3, M1 antag -9.9, M1 PAM 5.5 and CHRM5 agonist -2.5.
`O=C(CSc1ccc2nnc(CCNC(=O)c3ccccc3)n2n1)NCc1ccco1` gave M1 ag -1.3, M5 antag 27.9*, CHRM5 PAM -6.9, M1 antag 14.8, M1 PAM -4.4 and CHRM5 agonist -5.6.
CCCCCCN1CCN(C2CN(Cc3cn(Cc4ccccc4)nn3)S(=O)(=O)C2)CC1 (stereo not given) was read as M5 antag -4.7, CHRM5 PAM 3.7 and CHRM5 agonist -6.8.
For CCOC(=O)COc1ccc(S(=O)(=O)N2CCN(c3ccccc3F)CC2)cc1 the results were M1 ag -2.0, M5 antag 5.9, CHRM5 PAM -4.8, M1 antag -2.6, M1 PAM 4.4 and CHRM5 agonist 3.7.
Screening CCCCC(CC)C1OCC(C[N+]2(C)CCOCC2)O1 (stereo not given) returned M1 ag -9.5, M5 antag 4.9, CHRM5 PAM -11.2, M1 antag 42.5*, M1 PAM -21.1 and CHRM5 agonist -7.0.
`Cc1ccc(C(=O)NNc2ncnc3c2cnn3C)cc1` gave M1 ag -3.6, M5 antag -5.2, CHRM5 PAM 18.6*, M1 antag -7.6, M1 PAM 4.5 and CHRM5 agonist 2.2.
CCOC(=O)c1cc(C#N)c(N2CCN(c3ccc(OC)cc3)CC2)[nH]c1=O was read as M1 ag -1.8, M5 antag 6.0, CHRM5 PAM 25.9*, M1 antag 5.8, M1 PAM 6.7 and CHRM5 agonist 10.8.
For O=C(NNC(=O)c1ccccc1F)c1cccc(S(=O)(=O)N2CCc3ccccc32)c1 the results were M1 ag 0.2, M5 antag 26.3, CHRM5 PAM -25.7, M1 antag 37.6*, M1 PAM -14.2 and CHRM5 agonist 2.8.
Screening Nn1c(SCC(=O)NC2CCCCCC2)nnc1-c1ccco1 returned M1 ag -2.5, M5 antag 1.5, CHRM5 PAM 1.5, M1 antag -10.8, M1 PAM 9.6 and CHRM5 agonist -0.1.
CCN1C(=O)S/C(=C/c2ccc(Sc3nc4ccccc4[nH]3)o2)C1=O was read as M1 ag -0.2, M5 antag 2.9, CHRM5 PAM -8.2, M1 antag 30.7*, M1 PAM -20.1 and CHRM5 agonist 3.9.
For CCOC(=O)c1sc(=S)n(-c2cccc(C(F)(F)F)c2)c1SC the results were M1 ag -6.3, M5 antag -4.5, CHRM5 PAM -1.1, M1 antag -11.3, M1 PAM 2.2 and CHRM5 agonist -3.4.
COc1ccc(-c2cc(C)no2)cc1S(=O)(=O)NCC1CCN(Cc2cc(C)ccc2C)CC1 was read as M1 ag -4.5, M5 antag 2.1, CHRM5 PAM -5.2, M1 antag 51.1*, M1 PAM -24.7 and CHRM5 agonist -7.7.
For O=C(c1ccc(OC2CCN(C/C=C/c3ccccc3)CC2)cc1)N1CCCC1 the results were M1 ag -4.5, M5 antag 6.4, CHRM5 PAM -5.8, M1 antag 29.4, M1 PAM -15.3 and CHRM5 agonist -6.9.

High-throughput results from PubChem BioAssay.
